Rows were chosen to be rich in hits. Some 1.9% of all compounds tested hit in one or more screens of this group.
Rpn11 inh = inhibitors of human proteasome Rpn11; O00487; human 26S proteasome, Ub4-pepOG fluorescence polarization; 20S core pre-blocked with epoxomicin; inhibition, % at 20 µM; 0.59% of 360,000 active;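 active = inhibition at 20 µM, scaled to each plate's controls, above about 33%, limit read from the data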
Target sequence (O00487 whole entry, looked up): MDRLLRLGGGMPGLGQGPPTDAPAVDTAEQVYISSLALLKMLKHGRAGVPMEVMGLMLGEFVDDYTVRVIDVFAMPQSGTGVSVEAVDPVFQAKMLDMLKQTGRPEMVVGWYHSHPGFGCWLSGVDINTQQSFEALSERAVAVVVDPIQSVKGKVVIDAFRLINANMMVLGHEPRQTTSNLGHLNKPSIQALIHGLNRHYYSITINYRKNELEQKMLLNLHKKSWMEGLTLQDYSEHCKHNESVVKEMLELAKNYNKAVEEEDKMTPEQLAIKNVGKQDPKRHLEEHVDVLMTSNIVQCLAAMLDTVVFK
ABHD5-PLIN5 inh = ABHD5-PLIN5 protein interaction inhibition; Q00G26+Q8WTS1; Split G. princeps luciferase complementation, luminescence, 4 h; inhibition, % at 4 µM; 0.78% of 360,000 active; AID 602281;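 active = inhibition above the mean inhibition across every tested compound plus 3 SD, cut at about 22% in these data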;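 also: 0% = DMSO only wells and the 100% control is not disclosed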
NadD inh = inhibitors of Staphylococcus aureus NadD; inhibition, % at 20 µM; 0.78% of 360,000 active; purified NadD enzyme, colorimetric absorbance read-out; in the data active = inhibition above about 26%
Rin1 Abl inh = human Rin1-Abl interaction inhibition; TR-FRET Rin1/Abl binding, biochemical; P00519+Q13671; 0.4% of 360,000 active; inhibition, % at 7.35 µM; in the data active = inhibition above about 5%, passing the limit was not always enough
Xi reactivation = activators of X-chromosome reactivation in mouse fibroblasts. XiGFP mouse fibroblasts, % GFP-positive cells imaging, 3 d; cells co-treated with 5-aza-dC sensitizer; scaled so ellipticine positive control = 100%. 0.055% of 360,000 active. activation, % at 7.58 µM;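 active = mean normalized replicate activation at least 10% and every replicate at or above 10%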;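 also: 0% = median of on-plate neutral control wells and 100% = ellipticine 6 µM median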
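Material: SV40-immortalized XiGFP fibroblast cells, line 68-5-11 | Buffer or medium: DMEM containing 5-aza-dC | Dosing: One concentration, pinned | Times: 3 d treatment, 15 min room-temperature fixation | Controls: Ellipticine 6 µM positive control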
ABHD5-PLIN5 conf = ABHD5-PLIN5 interaction inhibition, confirmed; shares compounds with ABHD5-PLIN5 inh; biochemical ABHD5-PLIN5 interaction, luminescence; inhibition, % at 4 µM; 67% of 2,200 active; in the data active = inhibition above about 23%;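 also: 0% = DMSO vehicle wells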
HNF4 split-luc = active in HNF4 split-luciferase counter-screen for ABHD5-PLIN5 inhibitors; shares compounds with ABHD5-PLIN5 inh; HNF4 dimerization, luminescence, biochemical; inhibition, % at 4 µM; 77% of 2,200 active; AID 651674;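 active = mean inhibition across replicate wells exceeding the computed hit threshold, cut at about 13% in these data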;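 also: light from luciferase halves that rejoin when HNF4 fusion proteins dimerize; 0% = DMSO only wells and the 100% control is not given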
* marks the source's active call; other numbers are inactive results.

What do the screens show for `CCn1cc([N+](=O)[O-])c(C(=O)N2N=C(c3ccc(Cl)c(Cl)c3)CC2c2ccccc2O)n1` (stereo unspecified)?
Rpn11 inh: 1; ABHD5-PLIN5 inh: 3; NadD inh: 13; Rin1 Abl inh: 1; Xi reactivation: 0

Results for COc1ccc(/C=C2\CCc3ccccc3C2=O)cc1OC ?
Rpn11 inh: -8; ABHD5-PLIN5 inh: -1; NadD inh: -8; Rin1 Abl inh: 0

How did CCNC(=O)[C@H]1[C@H](CO)[C@H]2Cn3c(ccc(-c4ccccc4)c3=O)[C@@H]1N2CCC(F)(F)F do in these assays?
Xi reactivation: 1

How did CC1(C)COC(c2cc([N+](=O)[O-])ccc2Cl)=N1 do in these assays?
Rpn11 inh: -1; ABHD5-PLIN5 inh: 2; NadD inh: 2; Rin1 Abl inh: -3

Results for CC(C)(C)NC(=O)C(c1cc2ccccc2o1)n1c(=O)c(-c2ccco2)nc2ccccc21 (stereo unspecified) ?
ABHD5-PLIN5 inh: 79*; Xi reactivation: 0; ABHD5-PLIN5 conf: 84*; HNF4 split-luc: 16*

How did O=C(O)c1cc(N2C(=O)C=CC2=O)cc(N2C(=O)C=CC2=O)c1 do in these assays?
Rpn11 inh: -13; ABHD5-PLIN5 inh: 24*; NadD inh: 6; Rin1 Abl inh: 3; Xi reactivation: 0; ABHD5-PLIN5 conf: 80*; HNF4 split-luc: 109*

Results for Cc1ccc(S(=O)(=O)N2C[C@H](O)COC[C@@H]3O[C@@H](CC(=O)NCCN4CCCCC4)CC[C@H]32)cc1 ?
Xi reactivation: 0

How did Cc1ccccc1S(=O)Cc1ccc(C(=O)N2CCN(C(=O)c3ccco3)CC2)o1 (stereo unspecified) do in these assays?
Rpn11 inh: -1; ABHD5-PLIN5 inh: 75*; NadD inh: 3; Rin1 Abl inh: 2; Xi reactivation: 0; ABHD5-PLIN5 conf: -2; HNF4 split-luc: -3

Results for N#Cc1c([N+](=O)[O-])cc([N+](=O)[O-])cc1S(=O)(=O)Cc1ccccc1 ?
Rpn11 inh: 0; ABHD5-PLIN5 inh: 36*; NadD inh: -3; Rin1 Abl inh: 2; Xi reactivation: 1; ABHD5-PLIN5 conf: 64*; HNF4 split-luc: 95*

How did CCN(CC)c1ccc(/C=N/NC(=O)CN2CCCc3ccccc32)cc1 do in these assays?
Rpn11 inh: -5; ABHD5-PLIN5 inh: -2; NadD inh: 4; Rin1 Abl inh: 3; Xi reactivation: 0

How did CC1Nc2ncnc(N3CCN(c4ccccc4)CC3)c2N(Cc2ccc(Cl)cc2)C1=O (stereo unspecified) do in these assays?
Rpn11 inh: -2; ABHD5-PLIN5 inh: -1; NadD inh: 14; Rin1 Abl inh: -5; Xi reactivation: 0

How did C[C@@H]1CCCCO[C@@H](CN(C)C)[C@H](C)CN([C@H](C)CO)C(=O)c2cc(NC(=O)CCC(F)(F)F)ccc2O1 do in these assays?
Xi reactivation: 0

What do the screens show for `CC[C@@H](C)[C@@H]1CN([C@@H](C)CN2CCC[C@H]2CN2C(N)=NC[C@@H]2Cc2ccccc2)C(=N)N1CCCC1CCCC1`?
Rpn11 inh: -12; ABHD5-PLIN5 inh: 29*; NadD inh: 7; Rin1 Abl inh: 4; Xi reactivation: 0; ABHD5-PLIN5 conf: 11; HNF4 split-luc: -1

How did O=C(CCl)N1N=C(c2ccco2)CC1c1ccco1 (stereo unspecified) do in these assays?
Rpn11 inh: -18; ABHD5-PLIN5 inh: 38*; NadD inh: 5; Rin1 Abl inh: 5; Xi reactivation: 0; ABHD5-PLIN5 conf: 25*; HNF4 split-luc: 22*

How did O=C(O)c1ccc(Nc2cc(Cl)c3nonc3c2[N+](=O)[O-])cc1 do in these assays?
Rpn11 inh: 2; ABHD5-PLIN5 inh: 31*; NadD inh: -1; Rin1 Abl inh: 0; Xi reactivation: 0; ABHD5-PLIN5 conf: 63*; HNF4 split-luc: 95*

Results for O=C1c2ccccc2NC(c2ccc(-c3ccc(F)cc3)o2)N1O (stereo unspecified) ?
Rpn11 inh: 9; ABHD5-PLIN5 inh: 38*; NadD inh: 6; Rin1 Abl inh: -2; Xi reactivation: 1; ABHD5-PLIN5 conf: 14; HNF4 split-luc: 13*

How did C[C@]12c3[nH]c4cc(-c5ccco5)ccc4c3CCN1C(=O)[C@@H](CC(=O)NCCc1ccccn1)C[C@@H]2C(=O)N1CCCCC1 do in these assays?
Rpn11 inh: 18; ABHD5-PLIN5 inh: 42*; NadD inh: -1; Rin1 Abl inh: 2; Xi reactivation: 0; ABHD5-PLIN5 conf: 8; HNF4 split-luc: 24*

Assay outcomes: PubChem BioAssay, several laboratories
